{"source": "ChEMBL document CHEMBL1123247", "about": "“Nucleoside conjugates. 7. Synthesis and antitumor activity of 1-beta-D-arabinofuranosylcytosine conjugates of ether lipids” (J Med Chem, 1986)", "key": {"L1210 [1]": {"test_system": "L1210", "assay": "Antitumor activity was determined against the ip implanted L1210 leukemia in mice by percent increase in life span at 100 mg/kg (treatment of 1-5qd schedule) dosage", "type": "functional, Mus musculus", "conditions": "route intraperitoneal", "in_short": "(§1)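 DBA/2J mice in groups of 6 (wt 23-28 g) were inoculated ip with 1×10^6 L1210 cells on day 0. Dosing was ip from 24 h, in 0.9% NaCl with 0.5% Tween-80 (conjugates sonicated), across a range of doses. Mice were observed daily until death or 45 days. Median T/C was computed from survivors per NCI protocols, and ILS = (T/C − 1)×100.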"}, "L1210 [2]": {"test_system": "L1210", "assay": "Antitumor activity was determined against the ic implanted L1210 lymphoid leukemia in mice by change in […] at 80 mg/kg (1-5qd treatment schedule) dosage", "type": "functional, Mus musculus", "in_short": "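DBA/2J mice, 6 per group (wt 26-32 g), inoculated ic with 1×10^5 L1210 cells on day 0. Dosing ip began 24 h after inoculation, with a sonicated solution or suspension in 0.9% NaCl containing 0.5% Tween-80, given over a range of doses. Animals were followed daily until death. Body weight change, median survival T/C, and %ILS = (T/C − 1) × 100 were computed from survivors per NCI protocols.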"}, "L1210 [3]": {"test_system": "L1210", "assay": "Antitumor activity against ic implanted L1210 lymphoid leukemia in mice expressed as active dose range (1 qd treatment schedule) required to produce increase in life span by >25% was determined; Range is 200-400", "type": "functional, Mus musculus", "in_short": "(§2)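 DBA/2J mice, groups of 6 (26-32 g), got 1 × 10^5 L1210 cells ic on day 0. Dosing was ip starting 24 h later, as a sonicated solution or suspension in 0.9% NaCl with 0.5% Tween-80, over a wide dose range. Mice were followed daily until death. Median survival T/C was taken from survivors per NCI protocols, and ILS = (T/C − 1) × 100. Active range means doses giving ILS ≥25%; optimal dose means greatest ILS.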"}, "L1210 [4]": {"test_system": "L1210", "assay": "Antitumor activity against ip implanted L1210 leukemia in mice expressed as active dose range (1 qd treatment schedule) required to produce increase in life span by >25% was determined; Range is 50-400", "type": "functional, Mus musculus", "in_short": "(§3)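 DBA/2J mice, groups of 6 (23-28 g), were inoculated ip with 1 × 10^6 L1210 cells on day 0. Dosing was ip from 24 h, in 0.9% NaCl with 0.5% Tween-80 (sonicated solution or suspension). Mice were observed daily until death or day 45. Median survival T/C followed NCI protocols, and ILS = (T/C − 1) × 100. Active range means doses giving ILS ≥25%; optimal dose means greatest ILS.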"}, "L1210 [5]": {"test_system": "L1210", "assay": "Antitumor activity was determined against the ip implanted L1210 leukemia in mice by 45-day survivors in mice at 300 mg/kg (treatment of 1qd schedule) dosage", "type": "functional, Mus musculus", "conditions": "route intraperitoneal", "in_short": "as §1"}, "L1210 [6]": {"test_system": "L1210", "assay": "Antitumor activity was determined against the ic implanted L1210 lymphoid leukemia in mice by percent increase in life span at 133 mg/kg (1,5,9qd treatment schedule) dosage", "type": "functional, Mus musculus", "in_short": "as §2"}, "L1210 [7]": {"test_system": "L1210", "assay": "Antitumor activity was determined against the ic implanted L1210 lymphoid leukemia in mice by percent increase in life span at 300 mg/kg (1 qd treatment schedule) dosage", "type": "functional, Mus musculus", "in_short": "as §2"}, "L1210 [8]": {"test_system": "L1210", "assay": "Antitumor activity was determined against the ip implanted L1210 leukemia in mice by percent increase in life span at 40 mg/kg (treatment of 1-5qd schedule) dosage", "type": "functional, Mus musculus", "conditions": "route intraperitoneal", "in_short": "as §1"}, "L1210 [9]": {"test_system": "L1210", "assay": "Antitumor activity was determined against the ip implanted L1210 leukemia in mice by percent increase in life span at 300 mg/kg (treatment of 1qd schedule) dosage", "type": "functional, Mus musculus", "conditions": "route intraperitoneal", "in_short": "as §1"}, "P388 [10]": {"test_system": "P388", "assay": "Antitumor activity was determined against the ip implanted P388 leukemia in mice by change in […] at 500 mg/kg (1 qd treatment schedule) dosage", "type": "functional, Mus musculus", "conditions": "route intraperitoneal", "in_short": "(§4)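 P388 leukemia, 1×10^6 cells implanted ip on day 0 into DBA/2J mice, groups of 6 (wt 23-33 g). Dosing ip started 24 h post-inoculation, vehicle 0.9% NaCl containing 0.5% Tween-80. Animals were observed daily until death or 45 days. Outputs were weight change, median survival T/C from survivors per NCI protocols, and %ILS = (T/C − 1) × 100.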"}, "L1210 [11]": {"test_system": "L1210", "assay": "Antitumor activity was determined against the ip implanted L1210 leukemia in mice by range in survival days at 400 mg/kg (treatment of 1qd schedule) dosage; Range is 20-33", "type": "functional, Mus musculus", "conditions": "route intraperitoneal", "in_short": "(§5)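 DBA/2J mice, 23-28 g, in groups of 6, were inoculated ip with 1×10^6 L1210 cells on day 0. Dosing was ip starting 24 h later on the stated daily schedules. Conjugates were given as sonicated solutions and reference prodrugs as suspensions in 0.9% NaCl with 0.5% Tween-80. Mice were observed daily until death or 45 days. Median survival T/C was calculated from survivors per NCI protocols.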"}, "L1210 [12]": {"test_system": "L1210", "assay": "Antitumor activity against ic implanted L1210 lymphoid leukemia in mice expressed as active dose range (1-5qd treatment schedule) required to produce increase in life span by >25% was determined; Range is 40-100", "type": "functional, Mus musculus", "in_short": "as §2"}, "L1210 [13]": {"test_system": "L1210", "assay": "Antitumor activity was determined against the ip implanted L1210 leukemia in mice by percent increase in life span at 80 mg/kg (treatment of 1-5qd schedule) dosage", "type": "functional, Mus musculus", "conditions": "route intraperitoneal", "in_short": "as §1"}, "L1210 [14]": {"test_system": "L1210", "assay": "Antitumor activity was determined against the ip implanted L1210 leukemia in mice by percent median survival rate (treated/control) at 80 mg/kg (treatment of 1-5qd schedule) dosage; 25.5/7.0", "type": "functional, Mus musculus", "conditions": "route intraperitoneal", "in_short": "as §5"}, "P388 [15]": {"test_system": "P388", "assay": "Antitumor activity was determined against the ip implanted P388 leukemia in mice by 45-day survivors in mice at 60 mg/kg (treatment of 1-5qd schedule) dosage", "type": "functional, Mus musculus", "conditions": "route intraperitoneal", "in_short": "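DBA/2J mice, 23-33 g, in groups of 6, were inoculated ip with 1×10^6 P388 cells on day 0. Dosing was ip from 24 h on the stated schedules, in 0.9% NaCl with 0.5% Tween-80 (sonicated solution or suspension). Survival was followed daily until death or 45 days. Median T/C was calculated from survivors per NCI protocols, with ILS = (T/C − 1) × 100.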"}, "P388 [16]": {"test_system": "P388", "assay": "Antitumor activity was determined against the ip implanted P388 leukemia in mice by change in […] at 60 mg/kg (treatment of 1-5qd schedule) dosage", "type": "functional, Mus musculus", "conditions": "route intraperitoneal", "in_short": "as §4"}, "L1210 (mouse)": {"test_system": "L1210 (mouse)", "assay": "Antitumor activity was determined against the ic implanted L1210 lymphoid leukemia in mice by change in […] at 500 mg/kg (treatment of 1qd schedule) dosage"}, "L1210 [17]": {"test_system": "L1210", "assay": "Antitumor activity against ip implanted L1210 leukemia in mice expressed as active dose range (1-5qd treatment schedule) required to produce increase in life span by >25% was determined; Range is 5-350", "type": "functional, Mus musculus", "in_short": "as §3"}, "P388 [18]": {"test_system": "P388", "assay": "Antitumor activity was determined against the ip implanted P388 leukemia in mice by percent median survival rate (treated/control) at 200 mg/kg (treatment of 1-5qd schedule) dosage; 23.0/11.0", "type": "functional, Mus musculus", "conditions": "route intraperitoneal"}, "P388 [19]": {"test_system": "P388", "assay": "Antitumor activity was determined against the ip implanted P388 leukemia in mice by range in survival days at 500 mg/kg (treatment of 1qd schedule) dosage; Range is 14-15", "type": "functional, Mus musculus", "conditions": "route intraperitoneal"}, "P388 [20]": {"test_system": "P388", "assay": "Antitumor activity was determined against the ip implanted P388 leukemia in mice by change in […] at 200 mg/kg (treatment of 1-5qd schedule) dosage", "type": "functional, Mus musculus", "conditions": "route intraperitoneal", "in_short": "as §4"}}}
{"smiles": "CCCCCCCCCCCCCCCCCCOCC(COP(=O)(O)OP(=O)(O)OC[C@H]1O[C@@H](n2ccc(N)nc2=O)[C@@H](O)[C@@H]1O)OC(=O)CCCCCCCCCCCCCCC", "note": "(mixture of isomers)", "values": [{"measurement": "ILS", "setting": "L1210 [1]", "result": 229}]}
{"smiles": "CCCCCCCCCCCCCCCC(=O)OC[C@H](COP(=O)(O)OP(=O)(O)OC[C@H]1O[C@@H](n2ccc(N)nc2=O)[C@@H](O)[C@@H]1O)OC(=O)CCCCCCCCCCCCCCC", "values": [{"measurement": "Weight change", "setting": "L1210 [2]", "result": -5.24, "unit": "g mouse-1"}, {"measurement": "Active dose range", "setting": "L1210 [3]", "result": 200, "unit": "mg/kg/day"}, {"measurement": "Active dose range", "setting": "L1210 [4]", "result": 50, "unit": "mg/kg/day"}, {"measurement": "Survivors", "setting": "L1210 [5]", "result": 1}, {"measurement": "ILS", "setting": "L1210 [6]", "result": 150}, {"measurement": "ILS", "setting": "L1210 [7]", "result": 200}, {"measurement": "ILS", "setting": "L1210 [8]", "result": 275}, {"measurement": "ILS", "setting": "L1210 [9]", "result": 215}, {"measurement": "Weight change", "setting": "P388 [10]", "result": -0.07, "unit": "g mouse-1"}]}
{"smiles": "CCCCCCCCCCCCCCCCOCC(COP(=O)(O)OP(=O)(O)OC[C@H]1O[C@@H](n2ccc(N)nc2=O)[C@@H](O)[C@@H]1O)OC(=O)CCCCCCCCCCCCCCC", "note": "(mixture of isomers)", "values": [{"measurement": "Range", "setting": "L1210 [11]", "result": 20}, {"measurement": "Active dose range", "setting": "L1210 [12]", "result": 40, "unit": "mg/kg/day"}, {"measurement": "ILS", "setting": "L1210 [13]", "result": 264}, {"measurement": "T/C", "setting": "L1210 [14]", "result": 25.5, "unit": "%"}, {"measurement": "Survivors", "setting": "P388 [15]", "result": 6}, {"measurement": "Weight change", "setting": "P388 [16]", "result": -3.3, "unit": "g mouse-1"}, {"measurement": "Weight change", "setting": "L1210 (mouse)", "result": -2.07, "unit": "g mouse-1"}]}
{"smiles": "Nc1ccn([C@@H]2O[C@H](CO)[C@@H](O)[C@@H]2O)c(=O)n1", "note": "[CYTARABINE]", "values": [{"measurement": "Active dose range", "setting": "L1210 [17]", "result": 5, "unit": "mg/kg/day"}, {"measurement": "T/C", "setting": "P388 [18]", "result": 23, "unit": "%"}, {"measurement": "Range", "setting": "P388 [19]", "result": 14}, {"measurement": "Weight change", "setting": "P388 [20]", "result": -3.62, "unit": "g mouse-1"}]}
